Calls of active or inactive are those of the source. The rule behind the calls is not given here.
Tests used:
HL-60 [1] = test: Induction of autophagy in p53 null human HL60 cells harboring wild type FLT3 assessed as LC-3 degradation at 50 to 200 nM after 24 hrs by Western blot analysis; type: functional, cell-based
Summary of the method: (§1)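 Cells (1,500,000 per well) grown 12 h, then drug-treated as specified. Lysed in RIPA buffer, sonicated, centrifuged, protein normalized by BCA. Run on 4–12% Bis-Tris gels in MES, transferred, probed overnight at 4 °C with primary antibodies at 1/1000. Actin served as reference for LC3-II quantitation.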

OVCAR-5 = test: Antiproliferative activity against human OVCAR5 cells assessed as reduction in cell viability after 48 hrs by CellTiter-Blue assay; type: functional; conditions: OVCAR-5, 48 h, read-out: LC50 (the source's name)
Summary of the method: (§2)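 Cells grown in RPMI1640 with 10% FBS at 37 °C, 5% CO₂. 5,000–10,000 cells/well were pre-incubated overnight, and a time-zero CellTiter-Blue read was taken. Six 10-fold dilutions (top final 10 μM) were applied for 48 h, followed by 0.125 mg/mL CellTiter-Blue for 2–4 h. Resorufin fluorescence was read at ex 560/em 590 nm. […] Triplicates.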

Malme-3M = test: Antiproliferative activity against human MALME-3M cells assessed as reduction in cell viability after 48 hrs by CellTiter-Blue assay; type: functional; conditions: read-out: LC50 (the source's name); summary of the method: as §2
HL-60 [2] = test: Effect on XIAP protein degradation in p53 null human HL60 cells harboring wild type FLT3 at 50 to 200 nM after 24 hrs by Western blot analysis; type: functional, cell-based; summary of the method: as §1
OVCAR-8 = test: Antiproliferative activity against human OVCAR8 cells assessed as reduction in cell viability after 48 hrs by CellTiter-Blue assay; type: functional; conditions: OVCAR-8, 48 h, read-out: LC50 (the source's name); summary of the method: as §2
UACC-62 = test: Antiproliferative activity against human UACC62 cells assessed as reduction in cell viability after 48 hrs by CellTiter-Blue assay; type: functional; conditions: UACC-62, 48 h, read-out: LC50 (the source's name)
Summary of the method: (§3)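 NCI-60 panel lines grown in RPMI1640 with 10% FBS at 37 °C, 5% CO₂. Seeded at 5,000–10,000 cells/well and pre-incubated overnight. Exposed for 48 h to six 10-fold dilutions (top final 10 μM), with a time-zero plate read at dosing. CellTiter-Blue (0.125 mg/mL) for 2–4 h, fluorescence 560/590 nm, triplicate curves.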

SNB-75 = test: Antiproliferative activity against human SNB75 cells assessed as reduction in cell viability after 48 hrs by CellTiter-Blue assay; type: functional; conditions: SNB-75, 48 h, read-out: LC50 (the source's name); summary of the method: as §3
[3] = AUC (0 to infinity) in CD1 mouse at 5 mg/kg, iv after 24 hrs by LC-MS/MS analysis; type: ADME, organism-based; parameters: dose 5 mg/kg, route intravenous, time infinity; conditions: in vivo
Summary of the method: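 Male CD-1 mice, fasted overnight, 3 per route; compound in PBS with 5% DMSO, iv bolus 5 mg/kg or oral gavage 20 mg/kg. Blood sampled at 5, 15, 30 min and 1–24 h. Plasma protein-precipitated with acetonitrile plus internal standard, quantified by LC-MS/MS (MRM). AUC by linear trapezoidal method; parameters by non-compartmental analysis.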

MDA-MB-468 = test: Antiproliferative activity against human MDA-MB-468 cells assessed as reduction in cell viability after 48 hrs by CellTiter-Blue assay; type: functional; conditions: MDA-MB-468, 48 h, read-out: LC50 (the source's name); summary of the method: as §2
HT-29 = test: Antiproliferative activity against human HT-29 cells assessed as reduction in cell viability after 48 hrs by CellTiter-Blue assay; type: functional; conditions: HT-29, 48 h, read-out: LC50 (the source's name); summary of the method: as §2
[4] = molecular target: 72 kDa type IV collagenase (Homo sapiens) (UniProt P08253); test: Inhibition of MMP-2 (unknown origin) at 10 to 50 uM incubated for 10 to 15 mins and measured after 2 hrs by fluorescence based assay
Summary of the method: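 MMP-2/MMP-9 in activation buffer with test agent (final 50 and 10 μM), 10–15 min incubation, then fluorogenic substrate added. Incubated 2 h at 37 °C; fluorescence read at 320/405 nm. Kit MMP inhibitor was the positive control.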

A549 = test: Antiproliferative activity against human A549 cells assessed as reduction in cell viability after 48 hrs by CellTiter-Blue assay; type: functional; conditions: A549, 48 h, read-out: LC50 (the source's name); summary of the method: as §2
LOX IMVI = test: Antiproliferative activity against human LOXIMVI cells assessed as reduction in cell viability after 48 hrs by CellTiter-Blue assay; type: functional; conditions: read-out: LC50 (the source's name); summary of the method: as §2
MCF7 = test: Antiproliferative activity against human MCF7 cells assessed as reduction in cell viability after 48 hrs by CellTiter-Blue assay; type: functional; conditions: MCF7, 48 h, read-out: LC50 (the source's name); summary of the method: as §2
Histone deacetylase 4 = Histone deacetylase 4 (Homo sapiens, UniProt P56524); test: Inhibition of recombinant human HDAC4 using Boc-Lys (trifluoroacetyl)-AMC as substrate preincubated for 1 hr followed by substrate addition and measured after 2 hrs by fluorescence based micro plate reader analysis
Summary of the method: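 Recombinant enzyme was preincubated with serially varied inhibitor for 1 h at 30 °C. Boc-Lys(trifluoroacetyl)-AMC was then added to a final 50 μM and incubated 2 h at 30 °C. The reaction was stopped with developer containing trypsin and TSA, and fluorescence (ex 360/em 460 nm) was read 30 min later. Inhibition was taken relative to control wells and fitted to a variable-slope log(inhibitor) curve. Values are the mean of at least three experiments.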

786-0 = test: Antiproliferative activity against human 786-0 cells assessed as reduction in cell viability after 48 hrs by CellTiter-Blue assay; type: functional; conditions: 786-0, 48 h, read-out: LC50 (the source's name); summary of the method: as §2
SK-MEL-2 = test: Antiproliferative activity against human SK-MEL-2 cells assessed as reduction in cell viability after 48 hrs by CellTiter-Blue assay; type: functional; conditions: SK-MEL-2, 48 h, read-out: LC50 (the source's name); summary of the method: as §2
RS4-11 = test: Induction of apoptosis in human RS4:11 cells harboring wild type p53/FLT3 assessed as cleavage of pro-caspase 3 at 200 nM after 24 hrs by Western blot analysis; type: functional, cell-based; summary of the method: as §1
SK-MEL-5 = test: Antiproliferative activity against human SK-MEL-5 cells assessed as reduction in cell viability after 48 hrs by CellTiter-Blue assay; type: functional; conditions: SK-MEL-5, 48 h, read-out: LC50 (the source's name); summary of the method: as §2
SK-OV-3 = test: Antiproliferative activity against human SKOV3 cells assessed as reduction in cell viability after 48 hrs by CellTiter-Blue assay; type: functional; conditions: SK-OV-3, 48 h, read-out: LC50 (the source's name); summary of the method: as §2
MV4-11 = test: Induction of autophagy in human MV4-11 cells harboring wild type p53/FLT3-ITD mutant assessed as LC-3 degradation at 50 to 200 nM after 24 hrs by Western blot analysis; type: functional, cell-based; summary of the method: as §1
SW-620 = test: Antiproliferative activity against human SW620 cells assessed as reduction in cell viability after 48 hrs by CellTiter-Blue assay; type: functional; conditions: SW-620, 48 h, read-out: LC50 (the source's name); summary of the method: as §3
COLO 205 = test: Antiproliferative activity against human COLO205 cells assessed as reduction in cell viability after 48 hrs by CellTiter-Blue assay; type: functional; conditions: COLO 205, 48 h, read-out: LC50 (the source's name); summary of the method: as §2

72 kDa type IV collagenase (Homo sapiens), sequence (P08253 110-660 limits assumed): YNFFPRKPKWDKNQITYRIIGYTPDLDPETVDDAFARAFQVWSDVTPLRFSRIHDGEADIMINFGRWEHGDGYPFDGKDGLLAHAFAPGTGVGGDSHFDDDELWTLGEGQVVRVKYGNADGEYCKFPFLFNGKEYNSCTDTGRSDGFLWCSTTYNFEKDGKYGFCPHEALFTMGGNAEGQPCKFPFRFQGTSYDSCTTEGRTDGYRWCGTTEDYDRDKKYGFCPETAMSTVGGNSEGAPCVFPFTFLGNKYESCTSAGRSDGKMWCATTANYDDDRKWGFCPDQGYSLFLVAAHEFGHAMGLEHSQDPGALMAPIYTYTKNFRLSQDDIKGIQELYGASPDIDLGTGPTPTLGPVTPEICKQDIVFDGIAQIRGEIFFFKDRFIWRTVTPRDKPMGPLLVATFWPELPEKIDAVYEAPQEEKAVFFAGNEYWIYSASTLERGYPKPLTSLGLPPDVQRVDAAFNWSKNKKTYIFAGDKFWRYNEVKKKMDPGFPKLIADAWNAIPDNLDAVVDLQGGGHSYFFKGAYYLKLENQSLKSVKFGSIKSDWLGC
Histone deacetylase 4, sequence (P56524 whole entry): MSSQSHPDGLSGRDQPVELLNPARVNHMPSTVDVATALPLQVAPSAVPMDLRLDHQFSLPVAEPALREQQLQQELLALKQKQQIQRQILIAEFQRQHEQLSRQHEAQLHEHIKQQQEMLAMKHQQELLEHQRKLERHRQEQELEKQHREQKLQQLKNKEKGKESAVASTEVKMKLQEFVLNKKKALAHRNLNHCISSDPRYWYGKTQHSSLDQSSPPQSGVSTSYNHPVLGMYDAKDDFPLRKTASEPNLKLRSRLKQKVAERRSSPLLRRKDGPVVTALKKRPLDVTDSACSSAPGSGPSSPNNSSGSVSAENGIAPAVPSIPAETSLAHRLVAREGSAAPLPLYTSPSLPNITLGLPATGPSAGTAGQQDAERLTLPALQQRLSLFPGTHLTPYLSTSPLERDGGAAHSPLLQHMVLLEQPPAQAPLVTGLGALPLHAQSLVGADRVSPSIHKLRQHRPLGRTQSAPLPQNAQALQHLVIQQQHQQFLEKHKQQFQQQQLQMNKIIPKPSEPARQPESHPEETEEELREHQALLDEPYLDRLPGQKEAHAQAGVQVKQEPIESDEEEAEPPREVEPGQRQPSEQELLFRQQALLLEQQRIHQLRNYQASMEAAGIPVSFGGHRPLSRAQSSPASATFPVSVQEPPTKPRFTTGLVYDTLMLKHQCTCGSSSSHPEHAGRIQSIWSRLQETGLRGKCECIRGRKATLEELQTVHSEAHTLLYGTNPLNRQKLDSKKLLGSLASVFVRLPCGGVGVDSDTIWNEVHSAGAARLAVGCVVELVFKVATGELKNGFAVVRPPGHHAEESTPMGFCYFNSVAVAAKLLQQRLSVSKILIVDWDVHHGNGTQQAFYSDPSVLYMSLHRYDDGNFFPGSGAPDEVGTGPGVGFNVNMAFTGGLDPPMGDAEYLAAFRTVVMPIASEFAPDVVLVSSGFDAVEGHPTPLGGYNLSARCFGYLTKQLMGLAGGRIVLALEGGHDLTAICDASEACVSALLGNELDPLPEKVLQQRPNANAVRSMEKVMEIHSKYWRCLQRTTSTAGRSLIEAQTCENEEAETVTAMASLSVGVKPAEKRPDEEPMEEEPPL

SMILES: CCCNNC(=O)/C=C/c1ccc(CNCCc2c(C)[nH]c3ccccc23)cc1.O=C(O)C(F)(F)F
- Activity (HL-60 [1]): inactive
- CC50 (OVCAR-5): > 10 µM
- CC50 (Malme-3M): > 10 µM
- Activity (HL-60 [2]): Active
- CC50 (OVCAR-8): > 10 µM
- CC50 (UACC-62): 0.589 µM
- CC50 (SNB-75): > 10 µM
- AUC [3]: 0.334 µg·h/mL
- CC50 (MDA-MB-468): > 10 µM
- CC50 (HT-29): > 10 µM
- inhibition [4]: inactive
- CC50 (A549): > 10 µM
- CC50 (LOX IMVI): 0.537 µM
- CC50 (MCF7): > 10 µM
- IC50 (Histone deacetylase 4): > 10 µM
- CC50 (786-0): > 10 µM
- CC50 (SK-MEL-2): > 10 µM
- Activity (RS4-11): Active
- CC50 (SK-MEL-5): > 10 µM
- CC50 (SK-OV-3): > 10 µM
- Activity (MV4-11): Active
- CC50 (SW-620): > 10 µM
- CC50 (COLO 205): 0.66 µM
